Five molecules from ChEMBL document CHEMBL2046365, “Total synthesis and antifungal activity of (2S,3R)-2-aminododecan-3-ol” (2012) can be followed below.

Common to all, as to format: functional
Experiment [1] deals with Candida albicans. Briefly: Antifungal activity against Candida albicans MTCC 183 after 24 hrs by well diffusion method. The method in brief: (§1)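 Well diffusion on Mueller-Hinton agar plates, each surface-seeded with 0.1 mL of an MTCC Candida reference strain suspension at 1.5 × 10⁸ cfu/mL (0.5 McFarland). Compound added to 6.0 mm cork-bored wells at 300–1.4 per well; methanol well as negative control. Plates incubated 24 h at 30 °C. MIC taken as the lowest concentration giving an inhibition zone. Duplicates, mean reported.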
In general terms: Agar diffusion results depend on both activity and mobility in agar.

Another experiment concerns [Candida] aaseri. The experiment is described as follows: Antifungal activity against Candida aaseri MTCC 1962 after 24 hrs by well diffusion method. The method in brief:
as §1

In experiment [2] the test system is Candida albicans. The experiment is described as follows: Antifungal activity against Candida albicans. The method in brief:
as §1

Experiment [3] deals with Nakaseomyces glabratus. Briefly: Antifungal activity against Candida glabrata. The gist of the method: as §1
In experiment [4] the test system is Candida albicans. The experiment is described as follows: Antifungal activity against Candida albicans MTCC 7315 after 24 hrs by well diffusion method. The gist of the method:
as §1

The test system of experiment [5] is Candida albicans. The experiment is described as follows: Antifungal activity against Candida albicans MTCC 854 after 24 hrs by well diffusion method. The method in brief:
as §1

For experiment [6], the system named is Nakaseomyces glabratus. Briefly: Antifungal activity against Candida glabrata MTCC 3019 after 24 hrs by well diffusion method. The gist of the method:
as §1

For another experiment, the system named is Candida parapsilosis. The experiment is described as follows: Antifungal activity against Candida parapsilosis MTCC 1744 after 24 hrs by well diffusion method. The gist of the method:
as §1

The subject of experiment [7] is Candida albicans. Briefly: Antifungal activity against Candida albicans MTCC 3958 after 24 hrs by well diffusion method. The method in brief:
as §1

The mark [8] stands for this setting: Yamadazyma aaseri, MTCC 1962, 24 h.
Where [9] appears, read: Lodderomyces parapsilosis, MTCC 1744, 24 h.

Converted amounts (≈) assume the structure as drawn.

Turning to `CCCCCCCCC[C@@H](O)[C@H](C)N`, the MIC (as a rule, the lowest concentration that inhibits growth of the organism) in the experiment with Candida albicans [1] (MTCC 183, 24 h) came out at 9.9 µg/mL (≈ 49.2 µM); in experiment [Candida] aaseri (setting [8]), 9.9 µg/mL (≈ 49.2 µM); against Candida albicans [2], 0.7 µg/mL (≈ 3.48 µM); with Nakaseomyces glabratus [3] it was 30 µg/mL (≈ 149 µM); in the experiment with Candida albicans [4] (MTCC 7315, 24 h) it was 9.9 µg/mL (≈ 49.2 µM); in the experiment with Candida albicans [5] (MTCC 854, 24 h), 37.5 µg/mL (≈ 186 µM). For the same molecule, the MIC was 9.9 µg/mL (≈ 49.2 µM) in the experiment on Nakaseomyces glabratus [6] (MTCC 3019, 24 h); 4.9 µg/mL (≈ 24.3 µM) in the experiment with Candida parapsilosis (setting [9]); 19.8 µg/mL (≈ 98.3 µM) with Candida albicans [7] (MTCC 3958, 24 h).
`C[C@@H]1[C@H](O)[C@@H](C)/C=C/C=C/C=C/C=C/C=C/C=C/C=C/[C@H](O[C@@H]2O[C@H](C)[C@@H](O)[C@H](N)[C@@H]2O)C[C@@H]2O[C@](O)(C[C@@H](O)C[C@@H](O)[C@H](O)CC[C@@H](O)C[C@@H](O)CC(=O)O[C@H]1C)C[C@H](O)[C@H]2C(=O)O` [AMPHOTERICIN B]: the minimum inhibitory concentration (MIC) against Candida albicans [1] (MTCC 183, 24 h) was 300 µg/mL (≈ 325 µM); in experiment [Candida] aaseri (setting [8]), 300 µg/mL (≈ 325 µM); against Candida albicans [4] (MTCC 7315, 24 h), 300 µg/mL (≈ 325 µM); in the experiment with Candida albicans [5] (MTCC 854, 24 h) it was 300 µg/mL (≈ 325 µM); against Nakaseomyces glabratus [6] (MTCC 3019, 24 h) it was 300 µg/mL (≈ 325 µM); against Candida parapsilosis (setting [9]), 300 µg/mL (≈ 325 µM). The molecule further returned an MIC with Candida albicans [7] (MTCC 3958, 24 h) of 300 µg/mL (≈ 325 µM).
As for `OC(Cn1cncn1)(Cn1cncn1)c1ccc(F)cc1F` [FLUCONAZOLE], the MIC with Candida albicans [1] (MTCC 183, 24 h) came to 37.5 µg/mL (≈ 122 µM); in experiment [Candida] aaseri (setting [8]) it was 75 µg/mL (≈ 245 µM); in the experiment on Candida albicans [4] (MTCC 7315, 24 h), 37.5 µg/mL (≈ 122 µM); against Candida albicans [5] (MTCC 854, 24 h), 37.5 µg/mL (≈ 122 µM); against Nakaseomyces glabratus [6] (MTCC 3019, 24 h) it was 75 µg/mL (≈ 245 µM); against Candida parapsilosis (setting [9]), 18.8 µg/mL (≈ 61.4 µM). This molecule displayed a minimum inhibitory concentration (MIC) against Candida albicans [7] (MTCC 3958, 24 h) of 75 µg/mL (≈ 245 µM).
`Clc1ccc(COC(Cn2ccnc2)c2ccc(Cl)cc2Cl)c(Cl)c1` (configuration not stated) [MICONAZOLE]: the MIC was 9.9 µg/mL (≈ 23.8 µM) with Candida albicans [1] (MTCC 183, 24 h); 9.9 µg/mL (≈ 23.8 µM) in [Candida] aaseri (setting [8]); 9.9 µg/mL (≈ 23.8 µM) against Candida albicans [4] (MTCC 7315, 24 h); 9.9 µg/mL (≈ 23.8 µM) in the experiment with Candida albicans [5] (MTCC 854, 24 h); 9.9 µg/mL (≈ 23.8 µM) with Nakaseomyces glabratus [6] (MTCC 3019, 24 h); 9.9 µg/mL (≈ 23.8 µM) against Candida parapsilosis (setting [9]). Further, in the experiment with Candida albicans [7] (MTCC 3958, 24 h), the MIC turned out to be 9.9 µg/mL (≈ 23.8 µM).
Consider NYSTATIN, for which the MIC (in the experiment on Candida albicans [1]; in experiment [Candida] aaseri; in the experiment with Candida albicans [4]; with Candida albicans [5]; against Nakaseomyces glabratus [6]; against Candida parapsilosis) was 150 µg/mL each time. Besides, the minimal inhibitory concentration (MIC) against Candida albicans [7] was 150 µg/mL.
